Reference: ChEMBL document CHEMBL5113504, “Discovery of potent benzoxaborole inhibitors against SARS-CoV-2 main and dengue virus proteases” (Eur J Med Chem, 2022)
Calls of active or inactive are those of the source. The calls are words filed in the database; no cut-off is given here.

Experiments:
[1] = target: Genome polyprotein (dengue virus type 2) (UniProt P29990); assay: Inhibition of full length DENV2 NS2B-NS3 protease in human HeLa cells expressing luciferase reporter gene at 12.5 uM incubated for 24 hrs by luminescence analysis relative to control; format: cell-based
Procedure, shortened: (§1)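 Stable DENV2pro reporter HeLa cells seeded at 2×10^4 per well and dosed immediately; 24 h at 37 °C, lysed 15 min, coelenterazine (2.75 μM in PBS) injected, luminescence read 5 s. Triplicates; % inhibition vs untreated cells; EC50 by 4-parameter fit with cell-free background subtraction.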

[2] = tested on: HeLa; assay: Cytotoxicity against human HeLa cells expressing renilla luciferase reporter construct assessed as reduction in cell viability at 12.5 uM by luciferase based analysis; format: toxicity
[3] = tested on: HeLa; assay: Cytotoxicity against human HeLa cells expressing luciferase-based DENV-2 protease reporter system assessed as reduction in cell viability by celltiter-blue assay; format: toxicity
Procedure, shortened: (§2)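 CellTiter-Blue viability in HeLa reporter cells or Huh-7 cells, on plates run in parallel with the reporter or titer-reduction assay under the same treatment; each concentration in triplicate.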

[4] = target: T1, Genome polyprotein (dengue virus type 2, UniProt P29990); assay: Inhibition of full length DENV2 NS2B-NS3 protease in human HeLa cells expressing luciferase reporter gene incubated for 24 hrs by luminescence analysis; format: cell-based; procedure, shortened: as §1
[5] = target: Replicase polyprotein 1ab (Severe acute respiratory syndrome coronavirus 2) (UniProt P0DTD1); assay: Inhibition of C-terminal His tagged SARS CoV-2 main protease transfected in Escherichia coli BL21 (DE3) using 2-Abz-Ser-AlaVal-Leu-Gln-Ser-Gly-Tyr(3-NO2)-Arg-OH as substrate at 50 uM preincubated for 15 mins followed by substrate addition and measured after 15 mins by FRET assay relative to control; conditions: time 30.0 min
[6] = Permeability of compound in PBS at pH 7.4 measured after 5 hrs by HPLC-UV based PAMPA assay; format: ADME; conditions: pH 7.4, 5 h
[7] = tested on: Huh-7; assay: Cytotoxicity against human Huh-7 cells infected with Dengue virus serotype 2 assessed as reduction in cell viability by celltiter-blue assay; format: toxicity, cell-based; procedure, shortened: as §2
[8] = tested on: dengue virus type 2; assay: Antiviral activity against Dengue virus serotype 2 infected in Huh-7 cells assessed as reduction in virus titer at 12.5 uM incubated for 48 hrs followed by infection of Vero E6 cells with supernatant and measured after 7 days by crystal violet staining based analysis relative to control; format: functional; set-up: scale not given: the % may be the effect or the level left; conditions: time 9 day
Procedure, shortened: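 Huh-7 cells (1×10^4/well, overnight) infected with DENV-2 at MOI 1 for 2 h, medium changed, compound added; 48 h, triplicate supernatants pooled. Titer by plaque assay: Vero E6 infected 1 h with 10^-1 to 10^-6 dilutions, plaque medium 7 days, formaldehyde-fixed, crystal violet stained, plaques counted.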

[9] = target: T2, Replicase polyprotein 1ab (Severe acute respiratory syndrome coronavirus 2, UniProt P0DTD1); assay: Inhibition of C-terminal His tagged SARS CoV-2 main protease transfected in Escherichia coli BL21 (DE3) using 2-Abz-Ser-AlaVal-Leu-Gln-Ser-Gly-Tyr(3-NO2)-Arg-OH as substrate preincubated for 15 mins followed by substrate addition and measured after 15 mins by FRET assay
[10] = target: Replicase polyprotein 1ab (Severe acute respiratory syndrome coronavirus 2) (UniProt P0DTD1); assay: Binding affinity to C-terminal His tagged SARS CoV-2 main protease transfected in Escherichia coli BL21 (DE3) assessed as covalent bond formation by measuring mass adduct at 100 uM by ESI-TOF analysis
Procedure, shortened: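 Compounds at 100 μM incubated with active Mpro (3 μM) in 50 mM Tris-HCl pH 7.4, 100 mM NaCl, 20% v/v ethylene glycol, 0.0016% Brij 58; adducts sought by LC-ESI-TOF MS, C18 column, water/acetonitrile with 0.1% formic acid gradient, negative mode.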

[11] = Selectivity index, ratio of EC50 for inhibition of full length DENV2 NS2B-NS3 protease in human HeLa cells expressing luciferase reporter gene to IC50 for inhibition of C-terminal His tagged SARS CoV-2 main protease transfected in Escherichia coli BL21 (DE3); format: cell-based
[12] = target: T1, Genome polyprotein; assay: Chemical stability of the compound in DENV2 NS2B-NS3 protease assay buffer assessed as DENV2 NS2B-NS3 protease-mediated amide bond cleavage by measuring reduction in AUC at 100 uM measured after 8 hrs by HPLC analysis; format: ADME; conditions: dengue virus type 2, buffer
Procedure, shortened: (§3)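 Compound incubated with isolated protease (SARS-CoV-2 Mpro or DENV-2 protease) in that enzyme's assay buffer for 8 h; remaining compound quantified by HPLC with UV/Vis detection (peak AUC).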

[13] = target: Replicase polyprotein 1ab (Severe acute respiratory syndrome coronavirus 2) (UniProt P0DTD1); assay: Inhibition of C-terminal His tagged SARS CoV-2 main protease transfected in Escherichia coli BL21 (DE3) at 50 uM incubated in presence of DTT
Procedure, shortened: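 Mpro fluorogenic inhibition assay repeated with 1 mM DTT added to the assay buffer.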

[14] = target: T2, Replicase polyprotein 1ab; assay: Chemical stability of the compound in SARS-CoV-2 main protease assay buffer assessed as SARS-CoV-2 main protease-mediated amide bond cleavage at 100 uM measured after 8 hrs by HPLC based UV-Vis analysis; format: ADME; conditions: severe acute respiratory syndrome coronavirus 2, buffer; procedure, shortened: as §3
[15] = Selectivity index, ratio of CC50 for cytotoxicity against human HeLa cells expressing luciferase-based DENV-2 protease reporter system to EC50 for inhibition of full length DENV2 NS2B-NS3 protease in human HeLa cells expressing luciferase reporter gene; format: toxicity, cell-based; conditions: read-out: Ratio CC50/EC50

Cc1onc(-c2ccc(F)cc2)c1C(=O)Nc1ccc2c(c1)B(O)OC2
inhibition [1]: 32.6%
Activity [2]: Non-Toxic
CC50 [3]: > 100 µM
EC50 [4]: 21.6 µM
inhibition [5]: < 10%

OB1OCc2cc(F)ccc21 [TAVABOROLE]
inhibition [1]: 15.3%
CC50 [3]: > 50 µM
inhibition [5]: < 10%

CCCCCC(=O)Nc1ccc2c(c1)B(O)OC2
inhibition [1]: 37.2%
CC50 [3]: > 200 µM
EC50 [4]: 19.2 µM
inhibition [5]: < 10%

O=C(Nc1ccc2c(c1)B(O)OC2)c1ccc(C(F)(F)F)cc1
inhibition [1]: < 10%
Activity [2]: Non-Toxic
CC50 [3]: > 50 µM
inhibition [5]: 21%

N#Cc1ccc(COc2cccc(C(=O)Nc3ccc4c(c3)B(O)OC4)c2)cc1
permeability [6]: Permeable
CC50 [3]: > 200 µM
inhibition [5]: 43.4%

COc1cccc(C(=O)Nc2ccc3c(c2)B(O)OC3)c1
inhibition [1]: 60.1%
CC50 [3]: > 100 µM
EC50 [4]: 6.4 µM
inhibition [5]: 24.3%

O=S(=O)(Nc1ccc2c(c1)B(O)OC2)c1ccc(Cl)cc1
inhibition [1]: 51.6%
permeability [6]: Permeable
CC50 [3]: > 50 µM
EC50 [4]: 9.2 µM
inhibition [5]: < 10%

N#Cc1ccc(CNc2ccc3c(c2)B(O)OC3)cc1
inhibition [1]: 41.8%
CC50 [3]: > 100 µM
inhibition [5]: < 10%

Cc1cccc(COc2cccc(C(=O)Nc3ccc4c(c3)B(O)OC4)c2)c1
inhibition [1]: 85.2%
Activity [7]: Non-Toxic
CC50 [3]: 72.6 µM
Activity [8]: 72.6%
IC50 [9]: 59.8 µM
inhibition [5]: 55.5%

CC(C)(C)NC(=O)N[C@H](C(=O)N1C[C@H]2[C@@H]([C@H]1C(=O)NC(CC1CCC1)C(=O)C(N)=O)C2(C)C)C(C)(C)C (stereo partly drawn)
Activity [10]: Active
inhibition [5]: 70.8%

COc1cccc(COc2cccc(C(=O)Nc3ccc4c(c3)B(O)OC4)c2)c1
inhibition [1]: 90%
CC50 [3]: > 200 µM
inhibition [5]: 45.7%

O=[N+]([O-])c1ccc2c(c1)B(O)OC2
inhibition [1]: 14.5%
CC50 [3]: > 100 µM
inhibition [5]: < 10%

OB1OCc2ccccc21 [BENZOXABOROLE]
inhibition [1]: < 10%
Activity [2]: Non-Toxic
CC50 [3]: > 100 µM
inhibition [5]: < 10%

O=C(Nc1ccc2c(c1)B(O)OC2)c1ccc(OCc2ccccc2)cc1
inhibition [1]: 54.4%
CC50 [3]: > 50 µM
EC50 [4]: 8.8 µM
inhibition [5]: 39.6%

O=C(NCc1ccc(B(O)O)cc1)c1cccc(OCc2ccccc2)c1
inhibition [1]: 29.3%
CC50 [3]: > 50 µM
Ratio [11]: 5
EC50 [4]: 14 µM
inhibition [5]: 18.5%

O=C(Nc1ccc2c(c1)B(O)OC2)OCc1ccccc1
inhibition [1]: 67.5%
CC50 [3]: > 50 µM
EC50 [4]: 4 µM
inhibition [5]: < 10%

O=C(Oc1cncc(Cl)c1)c1cccs1
IC50 [9]: 1.7 µM
inhibition [5]: 95%

O=C(Nc1ccc2c(c1)B(O)OC2)c1ccc(Oc2ccccc2)cc1
inhibition [1]: 79.7%
Stability [12]: Stable
permeability [6]: Permeable
CC50 [3]: > 50 µM
EC50 [4]: 3.5 µM
inhibition [5]: 19.5%

O=C(Nc1ccc2c(c1)B(O)OC2)c1cccc(OCc2ccc(Cl)cc2)c1
Stability [12]: Stable
CC50 [3]: 75.3 µM
inhibition [5]: 43.5%

O=C(Nc1ccc2c(c1)B(O)OC2)c1ccc(N2CCOCC2)cc1
inhibition [1]: 41.1%
Activity [2]: Non-Toxic
CC50 [3]: > 50 µM
EC50 [4]: 17.1 µM
inhibition [5]: 12.7%

N=C(N)Nc1ccc2c(c1)B(O)OC2
inhibition [1]: < 10%
Activity [2]: Non-Toxic
permeability [6]: Impermeable
inhibition [13]: Active
CC50 [3]: > 100 µM
IC50 [9]: 10 µM
inhibition [5]: 88%

O=C(Nc1cccc(B(O)O)c1)c1cccc(OCc2ccccc2)c1
inhibition [1]: 65.1%
Activity [2]: Non-Toxic
permeability [6]: Permeable
CC50 [3]: > 50 µM
Ratio [11]: 5
EC50 [4]: 12.5 µM
inhibition [5]: < 10%

O=C(Nc1ccc2c(c1)B(O)OC2)c1cccc(OCc2ccccc2)n1
CC50 [3]: 124 µM
IC50 [9]: 38.5 µM
inhibition [5]: 99.6%

CN(c1ccc2c(c1)B(O)OC2)S(=O)(=O)c1ccc(Cl)cc1
inhibition [1]: 24.2%
Activity [2]: Non-Toxic
CC50 [3]: > 50 µM
EC50 [4]: > 50 µM
inhibition [5]: < 10%

O=C(Nc1ccc2c(c1)B(O)OC2)c1cccc(Oc2ccccc2)c1
inhibition [1]: 77.4%
CC50 [3]: > 50 µM
EC50 [4]: 6.4 µM
inhibition [5]: 34.6%

Nc1ccc2c(c1)B(O)OC2
inhibition [1]: < 10%
Activity [2]: Non-Toxic
CC50 [3]: > 100 µM
inhibition [5]: 17.5%

O=C(Nc1ccccc1)Nc1ccc2c(c1)B(O)OC2
inhibition [1]: 31%
CC50 [3]: > 200 µM
EC50 [4]: 22.5 µM
inhibition [5]: 15.9%

O=C(Nc1ccc2c(c1)B(O)OC2)c1ccccc1OCc1ccccc1
inhibition [1]: 66.7%
permeability [6]: Permeable
CC50 [3]: > 50 µM
EC50 [4]: 6.1 µM
inhibition [5]: 40.6%

O=C(Nc1cccc(C(=O)Nc2ccc3c(c2)B(O)OC3)c1)c1ccccc1
inhibition [1]: 51.5%
Stability [14]: Stable
CC50 [3]: > 200 µM
IC50 [9]: 52.3 µM
EC50 [4]: 13.1 µM
inhibition [5]: 45.6%

CC(C(=O)Nc1ccc2c(c1)B(O)OC2)c1cccc(Oc2ccccc2)c1 (stereo not drawn)
inhibition [1]: 76.7%
CC50 [3]: > 50 µM
EC50 [4]: 3.1 µM
inhibition [5]: 19%

Nc1ccc(C(=O)Nc2ccc3c(c2)B(O)OC3)cc1
inhibition [1]: 14.3%
CC50 [3]: > 200 µM
inhibition [5]: 39.7%

O=C(Nc1ccc2c(c1)B(O)OC2)c1ccc(OCc2ccc(Cl)cc2)cc1
inhibition [1]: 31.3%
Stability [12]: Stable
permeability [6]: Permeable
CC50 [3]: > 50 µM
EC50 [4]: 14.5 µM
inhibition [5]: 20.4%

O=C(Nc1ccc2c(c1)B(O)OC2)c1cccc(OCc2c(Cl)cccc2Cl)c1
permeability [6]: Permeable
CC50 [3]: 39.7 µM
selectivity ratio [15]: 74
inhibition [5]: 32.6%

O=C(Nc1ccc2c(c1)B(O)OC2)c1cccc(OCC2CCCCC2)c1
inhibition [1]: 79.1%
CC50 [3]: 123 µM
inhibition [5]: 29.3%

O=C(Nc1ccc2c(c1)B(O)OC2)c1cccc(NCc2ccccc2)c1
inhibition [1]: 73.6%
CC50 [3]: 144 µM
IC50 [9]: 56.9 µM
EC50 [4]: 5.2 µM
inhibition [5]: 46.9%
